# According to ChEMBL document CHEMBL3351343, “Synthesis and biological evaluation of novel sigma-1 receptor antagonists based on pyrimidine scaffold as agents for treating neuropathic pain” (J Med Chem, 2014):
# What was measured:
# [1] = tested on: Mus musculus; assay: Antinociceptive activity in Kun Ming mouse pain model assessed as reduction in licking and biting time during phase-1 at 80 mg/kg, ip administered 15 mins prior to formalin challenge relative to vehicle-treated control; assay type: functional; settings: route intraperitoneal
# Summary of the method: (§1)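 Kun Ming mice (20 ± 2.0 g), 10–12 per group, given vehicle (30% PEG 400) or drug ip at 10 mL/kg 15 min before intraplantar formalin. Time spent licking or biting the injected paw scored at 0–5 min (phase I) and 15–45 min (phase II). Effect (%) = (LTV − LTD)/LTV × 100.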
# [2] = tested on: Mus musculus; assay: Antinociceptive activity in ip dosed Kun Ming mouse pain model assessed as reduction in licking and biting time during phase-2 administered 15 mins prior to formalin challenge relative to vehicle-treated control; assay type: functional; summary of the method: as §1
# [3] = tested on: Rattus norvegicus; assay: Antineuropathic pain activity in po dosed Sprague-Dawley rat chronic constriction injury model assessed as inhibition of mechanical allodynia measured on day 18 by repeated dose treatment assay relative to sham-treated control; assay type: functional
# Summary of the method: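 Sprague-Dawley rats, sciatic nerve chronic constriction injury (four loose 4-0 silk ligatures, chloral hydrate anaesthesia); sham has nerve exposed without ligation. Model confirmed on day 14. Oral dosing in 0.5% methylcellulose, 10 mL/kg, twice daily on days 15–18. Read after first dose (day 15) and last dose (day 18). Von Frey withdrawal threshold and radiant-heat plantar withdrawal latency (30 s cutoff), each paw sampled four times and averaged; 10 rats/group.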
# [4] = AUC (0 to 24 hrs) in Sprague-Dawley rat at 320 mg/kg, po by HPLC/MS/MS analysis; assay type: ADME, organism-based; set-up: time < 24 hr, dose 320 mg/kg, route oral; settings: plasma
# Summary of the method: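 Sprague-Dawley rats (250 ± 5.0 g), n = 8/group, dosed iv via lateral tail vein at 16 mg/kg in 100% saline or by oral gavage at 320 mg/kg as suspension in 0.5% methylcellulose. Serial tail-vein blood into heparinized tubes at 30 min, 1, 2, 3, 4, 5, 6, 7 and 24 h. Plasma treated by acetonitrile protein precipitation, then HPLC/MS on C18 column, 40 °C.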
# [5] = molecular target: T1, 5-hydroxytryptamine receptor 1A (Rattus norvegicus) (UniProt P19327); assay: Displacement of [3H]-8-OH-DPAT from rat cerebral cortex 5-HT1A receptor at 1 uM after 30 mins by liquid scintillation counting analysis; assay type: tissue-based
# T1 sequence (whole entry): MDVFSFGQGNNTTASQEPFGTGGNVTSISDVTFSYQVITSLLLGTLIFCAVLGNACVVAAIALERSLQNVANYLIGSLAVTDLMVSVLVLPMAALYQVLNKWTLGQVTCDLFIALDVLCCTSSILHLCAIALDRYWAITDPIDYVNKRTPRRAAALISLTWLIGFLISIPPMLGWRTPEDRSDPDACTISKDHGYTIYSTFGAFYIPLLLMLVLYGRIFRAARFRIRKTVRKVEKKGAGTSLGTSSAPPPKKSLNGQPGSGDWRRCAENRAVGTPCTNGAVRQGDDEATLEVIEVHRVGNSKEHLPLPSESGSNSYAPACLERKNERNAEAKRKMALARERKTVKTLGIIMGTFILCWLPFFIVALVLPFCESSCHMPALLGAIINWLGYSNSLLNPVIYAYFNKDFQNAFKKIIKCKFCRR
# [6] = molecular target: 5-hydroxytryptamine receptor 2A (Rattus norvegicus) (UniProt P14842); assay: Displacement of [3H]-ketanserin from rat cerebral cortex 5-HT2A receptor at 1 uM after 15 mins by liquid scintillation counting analysis; assay type: tissue-based
# Sequence of 5-hydroxytryptamine receptor 2A (Rattus norvegicus) (P14842 whole entry): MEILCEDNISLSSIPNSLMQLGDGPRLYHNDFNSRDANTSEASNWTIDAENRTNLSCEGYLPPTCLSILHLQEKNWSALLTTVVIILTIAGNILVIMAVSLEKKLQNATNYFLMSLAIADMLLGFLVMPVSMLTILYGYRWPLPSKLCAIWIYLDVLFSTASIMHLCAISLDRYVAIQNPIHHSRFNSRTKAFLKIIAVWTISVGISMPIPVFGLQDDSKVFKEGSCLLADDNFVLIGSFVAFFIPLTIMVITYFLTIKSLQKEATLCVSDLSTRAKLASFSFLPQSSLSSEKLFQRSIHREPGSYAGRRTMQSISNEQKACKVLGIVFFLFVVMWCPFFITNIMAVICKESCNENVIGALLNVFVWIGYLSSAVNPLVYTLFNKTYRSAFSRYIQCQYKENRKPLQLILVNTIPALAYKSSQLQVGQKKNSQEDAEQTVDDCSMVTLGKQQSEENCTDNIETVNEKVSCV
# [7] = molecular target: Histamine H1 receptor (Cavia porcellus) (UniProt P31389); assay: Displacement of [3H]-mepyramine from guinea pig cerebellum histamine H1 receptor at 1 uM after 60 mins by liquid scintillation counting analysis
# Sequence of Histamine H1 receptor (Cavia porcellus) (P31389 whole entry): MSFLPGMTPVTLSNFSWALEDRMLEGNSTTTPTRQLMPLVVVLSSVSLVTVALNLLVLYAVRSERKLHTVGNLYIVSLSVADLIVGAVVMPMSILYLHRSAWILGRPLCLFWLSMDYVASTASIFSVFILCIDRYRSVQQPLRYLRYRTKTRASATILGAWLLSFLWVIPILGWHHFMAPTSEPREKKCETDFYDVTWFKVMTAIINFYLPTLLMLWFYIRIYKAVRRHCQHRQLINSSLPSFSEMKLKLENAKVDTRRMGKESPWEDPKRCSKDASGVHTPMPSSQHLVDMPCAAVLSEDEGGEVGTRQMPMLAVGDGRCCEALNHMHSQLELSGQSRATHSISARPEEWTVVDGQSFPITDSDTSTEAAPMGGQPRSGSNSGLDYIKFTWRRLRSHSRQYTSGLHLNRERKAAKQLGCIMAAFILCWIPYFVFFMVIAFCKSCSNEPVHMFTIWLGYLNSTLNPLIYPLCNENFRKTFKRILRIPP
# [8] = molecular target: Glutamate NMDA receptor (Rattus norvegicus) (UniProt P35439+Q00959+Q00960+Q00961+Q62645+Q8VHN2+Q9R1M7); assay: Displacement of [3H]-glycine from rat hippocampal membrane NMDA receptor at 1 uM after 30 mins by liquid scintillation counting analysis
structure (smiles),measurement,setting,value
Cc1nc(-c2ccc(Cl)cc2)nc(OCCCN2CCCCC2)c1Cl,Time,[1],12.65 s
same,Activity,[2],Dose-dependent effect
same,ED50,[2],42.1 mg/kg
same,inhibition,[3],Dose-dependent effect
same,ED50,[3]; 432 h,61.8 mg/kg
same,AUC(0-t) at 24 h,[4],54700 ng·h/mL
same,inhibition,[5],< 50%
same,inhibition,[6],< 50%
same,inhibition,[7],< 50%
same,inhibition,[8],< 50%
